Data reported in ChEMBL document CHEMBL1153826, “Synthesis of dammarane-type triterpene derivatives and their ability to inhibit HIV and HCV proteases” (Bioorg Med Chem, 2009).
Active and inactive are the calls of the source. No cut-off for these calls is given here.

Key:
Renin (Homo sapiens) = molecular target: T1, Renin (Homo sapiens) (UniProt P00797); test: Inhibition of renin up to 1 ug/mL; conditions: in the assay text read “1 mg/mL” for “1 ug/mL”
T1 sequence (whole entry): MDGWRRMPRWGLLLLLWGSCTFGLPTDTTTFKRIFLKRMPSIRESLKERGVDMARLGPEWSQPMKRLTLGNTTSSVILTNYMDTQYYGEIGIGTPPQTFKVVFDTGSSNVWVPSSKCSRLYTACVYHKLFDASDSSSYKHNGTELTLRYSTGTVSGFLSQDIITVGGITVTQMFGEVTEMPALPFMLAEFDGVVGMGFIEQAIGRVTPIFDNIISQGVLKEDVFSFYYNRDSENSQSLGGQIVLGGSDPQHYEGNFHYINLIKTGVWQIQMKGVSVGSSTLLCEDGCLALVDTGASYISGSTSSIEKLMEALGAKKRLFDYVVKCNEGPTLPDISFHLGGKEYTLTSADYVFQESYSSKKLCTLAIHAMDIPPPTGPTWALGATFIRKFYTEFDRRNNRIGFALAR
Outline: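 Recombinant renin was mixed with the compound in DMSO in 384-well plates. Fresh FRET peptide substrate Arg-Glu(EDANS)-[…]Dabcyl)-Arg was added, then rotated 30 min at 37 °C. Read-out was fluorometric, with inhibition calculated as in the HCV protease assay. Ac-HPFV-(Sta)-LF-NH2 was the positive control.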

Protease = Protease (Human immunodeficiency virus 1, UniProt Q9YQ12); test: Inhibition of HIV1 protease by HPLC method
Chain of Protease (Q9YQ12 whole entry): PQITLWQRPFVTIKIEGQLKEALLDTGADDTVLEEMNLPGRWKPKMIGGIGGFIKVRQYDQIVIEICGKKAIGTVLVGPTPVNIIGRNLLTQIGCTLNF

[1] = Inhibition of trypsin up to 1 ug/mL; conditions: in the assay text read “1 mg/mL” for “1 ug/mL”
Outline: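 Trypsin was mixed with the compound in DMSO and assay buffer in 384-well plates. Fresh HiLyte Fluor 488-labeled casein substrate was added with rotary shaking, then incubated 30 min at 37 °C. Fluorescence was read and inhibition calculated as in the HCV protease assay. Soybean trypsin–chymotrypsin inhibitor was the positive control.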

[2] = Inhibition of HCV protease by fluorometric method; parameters: species or system Hepacivirus hominis

SMILES	Activity (Renin (Homo sapiens))	IC50 (Protease)	Activity [1]	IC50 [2]
CC1(C)CCC[C@](C)([C@H]2CC[C@]3(C)[C@@H]2C(=O)C[C@@H]2[C@@]4(C)CC[C@H](OC(=O)CC(C)(C)C(=O)O)C(C)(C)[C@@H]4[C@@H](OC(=O)CC(C)(C)C(=O)O)C[C@]23C)O1	inactive	10.9 µM	inactive	18.9 µM
COC(=O)[C@@]1(O)C[C@]2(C)[C@H]3C[C@@H](O)[C@@H]4[C@@H]([C@@]5(C)CCCC(C)(C)O5)CC[C@@]4(C)[C@]3(C)CC[C@H]2C1(C)C	–	> 198 µM	–	> 198 µM
CC1(C)CCC[C@](C)([C@H]2CC[C@]3(C)[C@@H]2[C@H](O)C[C@@H]2[C@@]4(C)CCC(=O)C(C)(C)[C@@H]4CC[C@]23C)O1	–	39.4 µM	–	> 218 µM
CC1(C)CCC[C@](C)([C@H]2CC[C@]3(C)[C@@H]2[C@H](O)C[C@@H]2[C@@]4(C)CC[C@H](OC(=O)CC(C)(C)C(=O)O)C(C)(C)[C@@H]4CC[C@]23C)O1	inactive	2.7 µM	inactive	30.4 µM
CC1(C)CCC[C@](C)([C@H]2CC[C@]3(C)[C@@H]2C(=O)C[C@@H]2[C@@](C)(CC(=O)O)[C@H](C(C)(C)C(=O)O)CC[C@]23C)O1	inactive	22.8 µM	inactive	9.1 µM
CC1(C)CCC[C@](C)([C@H]2CC[C@]3(C)[C@@H]2[C@H](O)C[C@@H]2[C@@]4(C)CC[C@H](O)C(C)(C)[C@@H]4CC[C@]23C)O1 [PANAXADIOL]	–	> 217 µM	–	> 217 µM
CC1(C)CCC[C@](C)([C@H]2CC[C@]3(C)[C@@H]2[C@H](O)C[C@@H]2[C@@]4(C)CC[C@H](O)C(C)(C)[C@@H]4[C@@H](OC(=O)CC(C)(C)C(=O)O)C[C@]23C)O1	inactive	2.7 µM	inactive	> 166 µM
CC1(C)CCC[C@](C)([C@H]2CC[C@]3(C)[C@@H]2[C@H](O)C[C@@H]2[C@@]4(C)CC[C@H](OC(=O)CC(C)(C)C(=O)O)C(C)(C)[C@@H]4[C@@H](OC(=O)CC(C)(C)C(=O)O)C[C@]23C)O1	inactive	5.4 µM	inactive	1.8 µM
COC(=O)[C@@]1(O)C[C@]2(C)[C@H]3C[C@@H](O)[C@@H]4[C@@H]([C@@]5(C)CCCC(C)(C)O5)CC[C@@]4(C)[C@]3(C)CC(=O)[C@H]2C1(C)C	–	> 193 µM	–	> 193 µM
CC1(C)CCC[C@](C)([C@H]2CC[C@]3(C)[C@@H]2[C@H](O)C[C@@H]2[C@@]4(C)CCC(=O)C(C)(C)[C@@H]4C(=O)C[C@]23C)O1	–	42.3 µM	–	> 213 µM
CC1(C)CCC[C@](C)([C@H]2CC[C@]3(C)[C@@H]2[C@H](O)C[C@@H]2[C@@]4(C)C[C@](O)(C(=O)O)C(C)(C)[C@@H]4CC[C@]23C)O1	–	10 µM	–	> 204 µM
CC1(C)CCC[C@](C)([C@H]2CC[C@]3(C)[C@@H]2[C@H](O)C[C@@H]2[C@@]4(C)CC[C@H](O)C(C)(C)[C@@H]4[C@@H](O)C[C@]23C)O1 [PANAXATRIOL]	–	> 210 µM	–	> 210 µM
CC1(C)CCC[C@](C)([C@H]2CC[C@]3(C)[C@@H]2C(=O)C[C@@H]2[C@@]4(C)CC[C@H](OC(=O)CC(C)(C)C(=O)O)C(C)(C)[C@@H]4CC[C@]23C)O1	inactive	6.5 µM	inactive	62.2 µM
CC1(C)CCC[C@](C)([C@H]2CC[C@]3(C)[C@@H]2C(=O)C[C@@H]2[C@@]4(C)CCC(=O)C(C)(C)[C@@H]4CC[C@]23C)O1	–	> 218 µM	–	72.3 µM
CC1(C)CCC[C@](C)([C@H]2CC[C@]3(C)[C@@H]2[C@H](O)C[C@@H]2[C@@](C)(CC(=O)O)[C@H](C(C)(C)C(=O)O)CC[C@]23C)O1	inactive	11.9 µM	inactive	> 198 µM
CC1(C)CCC[C@](C)([C@H]2CC[C@]3(C)[C@@H]2[C@H](O)C[C@@H]2[C@@]4(C)CC[C@H](OC(=O)CC(C)(C)C(=O)O)C(C)(C)[C@@H]4[C@@H](O)C[C@]23C)O1	inactive	3.9 µM	inactive	> 166 µM
CC1(C)CCC[C@](C)([C@H]2CC[C@]3(C)[C@@H]2C(=O)C[C@@H]2[C@@]4(C)CCC(=O)C(C)(C)[C@@H]4C(=O)C[C@]23C)O1	–	24.2 µM	–	> 213 µM
CC1(C)CCC[C@](C)([C@H]2CC[C@]3(C)[C@@H]2[C@H](O)C[C@@H]2[C@@]4(C)C[C@](O)(C(=O)O)C(C)(C)[C@@H]4C(=O)C[C@]23C)O1	–	29.9 µM	–	> 213 µM
CC1(C)CCC[C@](C)([C@H]2CC[C@]3(C)[C@@H]2[C@H](O)C[C@@H]2[C@@]4(C)C=C(O)C(=O)C(C)(C)[C@@H]4CC[C@]23C)O1	–	28.5 µM	–	> 212 µM
